According to article PMC3692342 (International Journal of Nanomedicine, 2013):
Marks after values point to notes of the source that are not given here. Blank lines part the entries; values can stand above or below the molecule they belong to.

Legend:
ethanol-induced ulcers = experiment: Ethanol-induced gastric ulcer in rats; assay type: in vivo, Sprague Dawley male rats
[1] = Pharmacokinetic study in rabbits; assay type: in vivo, New Zealand White rabbits
WRL-68 cells = experiment: MTT cell viability assay on normal human hepatic cells; details: 24 hours, TQNLC concentration based on amount of TQ
How it was run: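 Human normal liver WRL-68 cells were grown in DMEM with 10% FBS, 100 units/mL penicillin and 0.1 mg/mL streptomycin at 37°C under 5% CO2. They were seeded at 1 × 10^5 cells/mL, held 24 h, then exposed to test compound for 24 h. MTT (2 mg/mL) was added for 1 h and A570 read. Viability is % of untreated absorbance; IC50 is the concentration giving 50% growth loss. Cisplatin served as positive control.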

[2] = oral pretreatment 20 mg/kg 1 h before ethanol
[3] = oral pretreatment 60 mg/Kg 1 h before ethanol
[4] = New Zealand White, rabbit, plasma, ip, 10 mg/kg
[5] = TQ in rabbits, single extravascular (IP) dose of TQNLC(20) 10 mg/kg, n = 3

SMILES: COc1ccc2[nH]c([S+]([O-])Cc3ncc(C)c(OC)c3C)nc2c1 (stereo not shown) [Omeprazole]
PAS-positive mucus versus ulcer control group (in words) (ethanol-induced ulcers; oral 20 mg/kg, PAS staining): more PAS-positive mucus
Histopathology of stomach versus ulcer control group (in words) (ethanol-induced ulcers; oral 20 mg/kg, hematoxylin and eosin): improved
I% (inhibition percentage of ulcer area) (ethanol-induced ulcers; [2]): 80.8%
UA (ulcer area) (ethanol-induced ulcers; [2]): 183 ± 5.8^b mm^2
pH (gastric juice) (ethanol-induced ulcers; oral pretreatment 20 mg/kg 1 h before ethanol 5 mL/kg): 6.43 ± 0.2^b

AUC(0-inf) [1, 4]: 26.822 ± 0.0094 µg·h/mL
Cmax [1, 4]: 4.81 ± 0.0555 µg/mL
Tmax [1, 4]: 3.96 ± 0.19 h
half-life [1, 4]: 4.493 ± 0.015 h
CL (clearance) [1, 5]: 0.71 ± 0.031 L/h/kg
Vd (volume of distribution) [1, 5]: 4.32 ± 0.34 L/kg
SMILES: CC1=CC(=O)C(C(C)C)=CC1=O [Thymoquinone, thymoquinone]
I% (inhibition percentage of ulcer area) (ethanol-induced ulcers; [3]): 89.1%
Mucus (weight of gastric mucosa) (ethanol-induced ulcers; [3]): 3.24 ± 0.4^d
UA (ulcer area) (ethanol-induced ulcers; [3]): 112.4 ± 3.2^e mm^2
pH (gastric juice) (ethanol-induced ulcers; [3]): 6.5 ± 0.3^c

SMILES: N.N.[Cl][Pt][Cl] [cisplatin]
IC50 (concentration causing 50% loss of cell growth) (WRL-68 cells): 5.1 ± 0.28 mg/L
